Source: PubChem (several laboratories)
Most compounds without a hit are left out; they make up all but 4.3% or so of the library.
STAT1 activator: activators of IFN-gamma induced STAT1 signaling. NIH 3T3 STAT1-luciferase reporter, luminescence; 100% = IFN-gamma alone, no compound. activation (% of control), % at 5.5 µM. 200,000 compounds, 2.6% hits. AID 932;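 active = activation above the screen-wide mean activation plus 3 SD, cut at about 130% in these data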;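 note: raw ratio to IFN-gamma control signal so 100% means no change and 0% no light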
FLuc stim CS: firefly luciferase counter-screen for stimulation assays; ATPlite luciferase biochemical, luminescence, 10 min; 0 = ATP-free wells, 1 = DMSO control; P08659; activation factor at 10 µM; 200,000 tested, under 10 active;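 active = luciferase activation factor, scaled between plate controls, of at least 2 with compound at 10 µM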
Target sequence (P08659 whole entry, looked up): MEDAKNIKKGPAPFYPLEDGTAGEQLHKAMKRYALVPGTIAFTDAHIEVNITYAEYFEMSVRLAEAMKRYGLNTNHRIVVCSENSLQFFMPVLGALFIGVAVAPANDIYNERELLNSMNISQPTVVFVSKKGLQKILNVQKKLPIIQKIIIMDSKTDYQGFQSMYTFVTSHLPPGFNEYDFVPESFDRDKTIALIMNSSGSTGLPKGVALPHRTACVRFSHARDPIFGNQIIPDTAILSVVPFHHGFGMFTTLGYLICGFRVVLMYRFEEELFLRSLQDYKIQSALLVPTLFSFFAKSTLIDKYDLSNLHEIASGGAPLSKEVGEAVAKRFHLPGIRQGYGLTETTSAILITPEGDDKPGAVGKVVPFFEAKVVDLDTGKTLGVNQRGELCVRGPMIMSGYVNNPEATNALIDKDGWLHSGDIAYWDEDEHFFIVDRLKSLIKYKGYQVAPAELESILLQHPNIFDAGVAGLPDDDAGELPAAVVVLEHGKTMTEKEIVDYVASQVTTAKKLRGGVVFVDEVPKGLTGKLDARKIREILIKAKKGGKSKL
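Assay system: Luciferase/luciferin reagent mix; Medium: PBS as buffer for the ATP substrate; Dosing: test compounds dosed from 2 mM stocks in 100% DMSO; Times: 10 min, room temperature; Signal: luminescence from luciferase reaction; Read-out: luciferase activation; Controls: No-ATP low control, compound-free enzyme-plus-ATP high control.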
NF-kB neuron act: NF-kB expression increase, human neuronal cells | NF-kB reporter expression; active compounds read high | AID 1239 | 190,000 compounds, 1.6% hits | fold change at 12.5 µM; in the data active = fold change above about 3.3
FLuc inhib CS: Photinus pyralis luciferase inhibition counter-screen | P08659 | ATPLite firefly luciferase biochemical luminescence, 10 min | inhibition, % at 10 µM | 200,000 compounds, 1.5% hits | AID 1006;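 active = inhibition above about 50% when tested at 10 µM, limit read from the data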
APP 5'UTR act: activates APP 5'UTR luciferase reporter. SH-SY5Y APP 5'UTR luciferase reporter, luminescence; zero percent = DMSO vehicle wells. activation, % at 2 µM. 190,000 compounds, 1% hits. AID 1276;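 active = activation above a set limit, based on mean plus 3 SD of controls, cut at about 140% in these data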
* hit, by the source's call.

SMILES	STAT1 activator	FLuc stim CS	NF-kB neuron act	FLuc inhib CS	APP 5'UTR act
CCCCCn1c(-c2ccco2)nc2nc3ccccc3nc21	104	1	0.91	-4	3
Cc1ccc(-c2csc(NC(=O)c3cccc(S(=O)(=O)N4CCN(C)CC4)c3)n2)cc1	97	1	0.49	-4	0
COCCCN(C(=S)Nc1cc(C)cc(C)c1)C(C)c1ccncc1 (stereo not drawn)	101	1.1	0.95	-6	5
CCOc1ccc(-c2cc(C(=O)NCCCn3ccnc3)c3ccccc3n2)cc1	104	0.6	0.89	40	-3
Cc1ccnc(NC(=O)c2cc3ccccc3oc2=O)c1	144*	0.5	5.9*	54*	152*
COc1ccc(-c2cn3cccnc3n2)cc1F	112	0.4	1.9	57*	14
COc1ccc(-n2c(C)cc(C(=O)COC(=O)Cc3n[nH]c(=O)c4ccccc34)c2C)cc1	101	1	0.59	-4	-9
CN(C)c1ccc(/C=C2/NC(=O)NC2=O)cc1	99	0.3	1.4	73*	11
CSc1ccccc1NC(=O)CN1CCN(Cc2ccccc2)CC1	92	1.1	1.1	-6	18
Cc1ccc(S(=O)(=O)N(C)C)cc1NC(=S)N1CCCCC1CO (stereo not drawn)	88	1.1	0.96	-11	-14
Brc1ccc(-c2csc(/N=C/N3CCOCC3)n2)cc1	136*	1	2	-5	53
CCOC(=O)Cc1csc(NC(=S)NC(=O)c2ccc(Cl)cc2)n1	101	0.4	0.68	59*	2
O=C(/C=C/c1ccc2c(c1)OCO2)Nc1ccc(Cl)cn1	132*	0.7	3	25	162*
CCCn1c(C)cc(C(=O)COC(=O)c2ccc[nH]c2=O)c1C	86	0.3	0.9	65*	38
CCOC(=O)CSc1nc(-c2ccc3c(c2)OCO3)ccc1C#N	126	0.9	0.74	13	202*
O=C(/C=C/c1nc2ccccc2s1)N1CCCCCC1	132*	0.4	2.6	62*	118
O=C(CC1(O)C(=O)N(Cc2cccc3ccccc23)c2ccccc21)c1cccnc1 (stereo not drawn)	108	0.3	3.2	69*	-56
Cc1cc([N+](=O)[O-])ccc1NC(=O)C(C)N1CCN(c2ccccn2)CC1 (stereo not drawn)	91	1	1	-5	5
CCc1ccc2nc(NC(=O)CSCc3c(C)noc3C)sc2c1	122	1	1.9	2	17
C/C(=N\NC(=O)C1CC1)c1cccs1	99	1.1	1.8	-7	-7
CCOCC(=O)Nc1nc2ccc(S(C)(=O)=O)cc2s1	122	1	1.4	0	-8
CC(C)Cc1ccc(/C=C/C(=O)N2CCOCC2)cc1	146*	0.7	3.8*	26	101
O=c1c2cc(-c3ccccc3)sc2nc2n1CCC2	139*	0.3	4.2*	68*	187*
CCOC(=O)c1cnc(-c2ccccc2)nc1N	146*	0.7	5*	29	126
O=c1oc2ccccc2cc1NCc1ccccc1O	102	1	3.6*	4	80
SMILES	STAT1 activator	FLuc stim CS	NF-kB neuron act	FLuc inhib CS	APP 5'UTR act
O=C(CSc1ncnc2ccccc12)c1ccco1	132*	0.2	5.6*	81*	146*
Cc1nc(C(=O)NC(C)C)nn1-c1cc(Cl)cc(Cl)c1	92	1.1	0.96	-5	20
CCOC(CCn1c(SCc2cccc([N+](=O)[O-])c2)nc2ccccc2c1=O)OCC	100	1	0.55	-4	-6
COc1ccc(COC(=O)NNC(=O)c2ccccc2Cl)cc1	102	1	1.3	-2	4
COc1cccc2sc(Nc3nnc(-c4cccs4)o3)nc12	139*	0.4	1.2	56*	71
COc1ccc(/C(N)=N/OC(=O)CSc2ccccc2)cc1	116	1	5.3*	3	98
CSCc1nc2scc(-c3ccccc3)c2c(=O)[nH]1	103	1.1	1.3	-7	0
CCN(CC)S(=O)(=O)c1cc(C(=O)Nc2ccccc2C(=O)O)ccc1OC	89	0.4	1.4	59*	8
CC1CN/C(=C\C(=O)c2ccc(Cl)cc2)C(=O)N1 (stereo not drawn)	125	0.5	4.7*	51*	175*
O=[N+]([O-])c1nn(-c2ccc3c(c2)OCCO3)n(O)c1=NCc1ccccc1Cl	146*	0.9	2.5	11	32
COc1ccc(OCc2cccc(C(=O)NN)c2)cc1	43	0.7	2.5	30	80
Cc1ccc2nc(NC(=S)NC(=O)c3cccs3)sc2c1	121	0.1	5.5*	90*	243*
Cc1ccccc1NC(=O)c1ccccc1NC(=O)CCC(=O)O	102	1.1	1.1	-7	-11
CSc1nc2ccc(NC(=O)c3ccc(=O)n(C)n3)cc2s1	127	0.8	1.3	18	32
COc1cc(OC)c(C2=Nc3ccc(Br)cc3C(c3ccccc3)N2CC(=O)NN)cc1OC (stereo not drawn)	96	1	1.2	-4	7
Cc1nnnn1CC(=O)Nc1ccccc1[N+](=O)[O-]	103	1	0.93	-4	1
C(/CCc1ccccc1)=N\Nc1nc2ccccc2[nH]1	120	0.2	1.6	84*	33
COc1ccc(C(=O)NNC(=S)Nc2ccccc2)cc1	130*	0.4	6.5*	57*	141*
COC(=O)c1ccc(NC(=S)Nc2ccc(O)cc2)cc1	102	1	1.4	-1	11
COc1cnn(-c2ccc(C)cc2)c(=O)c1Br	121	0.9	1.8	6	14
COc1ccc(N2CCN(c3cnc4ccccc4n3)CC2)cc1	133*	1	2.2	-3	65
N/C(=N\OC(=O)CCC1CCCCC1)c1cccnc1	109	0.4	1.7	63*	17
O=C(CNC(=O)c1cccs1)c1ccc(F)cc1	128	0.5	4*	52*	158*
O=S(=O)(NCc1ccccc1)NCc1cccc(C(F)(F)F)c1	94	1	1.3	4	23
COc1ccc2c(c1)C(=O)/C(=C/C=C/c1ccccc1)CC2	112	0.8	2	22	28
Cc1cc(C)nc(NC(=O)c2cc3ccccc3o2)n1	102	0.9	1.1	13	-9
N#Cc1ccccc1S(=O)(=O)N1CCN(c2cnccn2)CC1	100	1	1.3	-5	1
Oc1c(Cl)cc(Cl)cc1C1=NNC(c2ccc(Cl)cc2)C1 (stereo not drawn)	100	1	1	2	48
O=C(O)c1cccc(N/N=C/c2cccnc2)c1	63	1	2.4	2	87
CC(=O)Nc1ccc(NC(=O)Oc2ccccc2)cc1	103	1	1.2	1	4
